The source of these data is ChEMBL document CHEMBL3102842, “Direct synthesis of C3-mono-functionalized oxindoles from N-unprotected 2-oxindole and their antileishmanial activity” (Bioorg Med Chem, 2014).

≈ marks a conversion by molar mass, not a printed value. A value given as a limit tells only on which side of the number the result lay.

The nature of series [1]: Cytotoxicity against mouse RAW264.7 cells after 48 hrs by MTT assay. In kind it is cell-based. To be noted: read-out: TC50. The method, boiled down:
(§1)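 RAW 264.7 cells in RPMI 1640 with L-glutamine, 10% FBS and penicillin/streptomycin, seeded at 1×10^5 cells/well and left to adhere overnight at 37 °C, 5% CO2. Compounds at 10, 50 and 100 µg/mL, 37 °C. MTT (5 mg/mL) added for 4 h, formazan dissolved in DMSO, A540 read. Survival expressed as percent of untreated control, in triplicate. TC50 taken as the 50% macrophage-death concentration.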

In series [2] the test system is Leishmania infantum. The experiment in a line: Antileishmanial activity against Leishmania infantum zymodeme MON-1 axenic amastigotes assessed as parasite survival after 24 hrs. It is filed as functional, organism-based. To be noted: zymodeme MON-1, 24 h. The method, boiled down: (§2)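 Axenic amastigotes grown cell-free at 37 °C, 5% CO2 in MAA/20 (modified medium 199 with Hank's salts, tryptocasein, glucose, glutamine, NaHCO3, hemin, 25 mM HEPES, pH 6.5, 20% heat-inactivated FBS). Compounds in DMSO (≤1% v/v) at 10–100 µg/mL, 37 °C. Viability read after TO-PRO-3 staining (10 min, room temperature) by ImageStream imaging cytometry, ≥10,000 events per sample.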

A short description of series [3]: Therapeutic index, ratio of TC50 for mouse RAW264.7 cells to EC50 for Leishmania infantum zymodeme MON-1 axenic amastigotes. To be noted: read-out: TI. The method, boiled down:
(§3)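 Index calculated as TC50 on RAW 264.7 macrophages (MTT assay) divided by EC50 on L. infantum promastigotes or axenic amastigotes, using the same incubation time (24 or 48 h) for both.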

Series [4] can be described thus: Cytotoxicity against mouse RAW264.7 cells after 24 hrs by MTT assay. It is filed as cell-based. Particulars: read-out: TC50. The method, boiled down: as §1
(Formazan colour is commonly taken as a measure of viable cells.)

In series [5] the test system is Leishmania infantum. The experiment in a line: Antileishmanial activity against Leishmania infantum zymodeme MON-1 promastigotes assessed as parasite survival after 48 hrs. To be noted: zymodeme MON-1, 48 h. In kind it is functional, organism-based. Summed up: (§4)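 Log-phase promastigotes from 26 °C Schneider's Drosophila medium with 10% heat-inactivated FCS, pH 7.2, adjusted to 5×10^6 parasites/mL. Compounds in DMSO (≤1% v/v) at 10–100 µg/mL, incubated at 26 °C. Surviving promastigotes counted in a Neubauer chamber and compared with drug-free controls.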

Series [6] has as its system Leishmania infantum. The experiment in a line: Antileishmanial activity against Leishmania infantum zymodeme MON-1 promastigotes assessed as parasite survival after 24 hrs. In kind it is functional, organism-based. To be noted: zymodeme MON-1, 24 h. The method, boiled down: as §4
Series [7] can be described thus: Therapeutic index, ratio of TC50 for mouse RAW264.7 cells to EC50 for Leishmania infantum zymodeme MON-1 promastigotes after 24 hrs. To be noted: read-out: TI. The method, boiled down:
as §3

Series [8] in a line: Therapeutic index, ratio of TC50 for mouse RAW264.7 cells to EC50 for Leishmania infantum zymodeme MON-1 axenic amastigotes after 48 hrs. Particulars: read-out: TI. Summed up:
as §3

For series [9], the system named is Leishmania infantum. The experiment in a line: Antileishmanial activity against Leishmania infantum zymodeme MON-1 axenic amastigotes assessed as parasite survival after 48 hrs. It is filed as functional, organism-based. To be noted: zymodeme MON-1, 48 h. The method, boiled down: as §2
Series [10] is described as follows: Therapeutic index, ratio of TC50 for mouse RAW264.7 cells to EC50 for Leishmania infantum zymodeme MON-1 promastigotes after 48 hrs. Particulars: read-out: TI. The method, boiled down: as §3
Series [11] deals with Leishmania infantum. The experiment in a line: Antileishmanial activity against Leishmania infantum zymodeme MON-1 promastigotes assessed as parasite survival at 10 to 100 ug/ml after 48 hrs. It is filed as functional. The method, boiled down:
as §4

Turning to `Cc1ccc([C@H](CC(=O)c2ccccc2)[C@H]2C(=O)Nc3ccccc32)cc1` (relative stereo), the CC50 at 48 h in [1] came to 67.6 µg/mL (≈ 190 µM). Also, the EC50 in series [2] is 60.1 µg/mL (≈ 169 µM); in series [5], 51.6 µg/mL (≈ 145 µM); in [6], 62 µg/mL (≈ 174 µM); in series [9], 48.4 µg/mL (≈ 136 µM). The EC95 in [2] turned out to be 99.5 µg/mL (≈ 280 µM); in series [5] it was 96 µg/mL (≈ 270 µM); in [6], 111 µg/mL (≈ 312 µM); in series [9], 94.3 µg/mL (≈ 265 µM). In series [3], the selectivity ratio amounted to 1.6. Moreover, in series [4], the CC50 at 24 h is 93.3 µg/mL (≈ 262 µM). Also, the selectivity ratio at 24 h in [7] came to 1.5. The selectivity ratio at 48 h in [8] and in series [10] was 1.3 in each case.
`O=C(CC(c1ccc(Cl)cc1)C1C(=O)Nc2ccccc21)c1ccccc1` (configuration not stated): the CC50 at 48 h in series [1] came out at 35 µg/mL (≈ 93.1 µM). Further, the EC50 in series [2] is 18.5 µg/mL (≈ 49.2 µM); in [5] it was 11.5 µg/mL (≈ 30.6 µM); in [6] it was 19.7 µg/mL (≈ 52.4 µM); in series [9], 10.1 µg/mL (≈ 26.9 µM). The concentration for an effect of 95% (EC95) in series [2] turned out to be 74 µg/mL (≈ 197 µM); in series [5], 73.6 µg/mL (≈ 196 µM); in series [6], 76.5 µg/mL (≈ 204 µM); in [9], 70.2 µg/mL (≈ 187 µM). Moreover, the selectivity ratio in series [3] came out at 2. Moreover, the CC50 at 24 h in series [4] stood at 36.9 µg/mL (≈ 98.2 µM). Moreover, in series [7], the selectivity ratio at 24 h is 1.8. For the same compound, the selectivity ratio at 48 h in [8] worked out at 3.5; in series [10], 3.
Take `C[C@@H]1[C@H](O)[C@@H](C)/C=C/C=C/C=C/C=C/C=C/C=C/C=C/[C@H](O[C@@H]2O[C@H](C)[C@@H](O)[C@H](N)[C@@H]2O)C[C@@H]2O[C@](O)(C[C@@H](O)C[C@@H](O)[C@H](O)CC[C@@H](O)C[C@@H](O)CC(=O)O[C@H]1C)C[C@H](O)[C@H]2C(=O)O` [AMPHOTERICIN B]: the CC50 at 48 h in [1] came to 3.1 µg/mL (≈ 3.35 µM). For the same compound, the EC50 in [2] amounted to 0.5 µg/mL (≈ 0.541 µM); in series [5] it was 0.4 µg/mL (≈ 0.433 µM); in series [6], 0.55 µg/mL (≈ 0.595 µM); in series [9] it was 0.4 µg/mL (≈ 0.433 µM). Further, the EC95 in series [2] was found to be 3.9 µg/mL (≈ 4.22 µM); in series [5], 3.9 µg/mL (≈ 4.22 µM); in series [6], 3.9 µg/mL (≈ 4.22 µM); in series [9], 3.4 µg/mL (≈ 3.68 µM). Moreover, in series [3], the selectivity ratio came out at 39.1. The CC50 at 24 h in series [4] is 19.6 µg/mL (≈ 21.2 µM). Moreover, the selectivity ratio at 24 h in [7] came out at 35.1. Further, the selectivity ratio at 48 h in series [8] and in [10] was 8.2 throughout.
For the compound `O=C1C[C@@H](c2ccccc2)C2(C(=O)Nc3ccccc32)[C@H](c2ccccc2)C1`, the CC50 at 48 h in series [1] turned out to be 65.2 µg/mL (≈ 177 µM). Besides, in series [11], the Activity is given as greater than 74%. Besides, the 50% effective concentration (EC50) in [2] amounted to 28.5 µg/mL (≈ 77.6 µM); in [5], 6.9 µg/mL (≈ 18.8 µM); in series [6], 29.8 µg/mL (≈ 81.1 µM); in [9], 5.7 µg/mL (≈ 15.5 µM). For the same compound, the EC95 in series [2] was 78.3 µg/mL (≈ 213 µM); in series [5], 73.2 µg/mL (≈ 199 µM); in [6] it was 86.1 µg/mL (≈ 234 µM); in series [9], 74.1 µg/mL (≈ 202 µM). The selectivity ratio in series [3] was 3.1. Further, in series [4], the CC50 at 24 h was 88.8 µg/mL (≈ 242 µM). The selectivity ratio at 24 h in [7] stood at 2.9. Besides, the figures for the selectivity ratio at 48 h in series [8] and in [10] were 11.4 and 9.4, respectively.
In the case of `COc1ccc([C@@H]2CC(=O)C[C@@H](c3ccc(OC)cc3)C23C(=O)Nc2ccccc23)cc1`, in series [1], the CC50 at 48 h came out at 51 µg/mL (≈ 119 µM). For the same compound, the Activity in series [11] is on record as greater than 74%. Further, the 50% effective concentration (EC50) worked out at 21 µg/mL (≈ 49.1 µM) in series [2], 16.2 µg/mL (≈ 37.9 µM) in series [5], 23.9 µg/mL (≈ 55.9 µM) in series [6] and 15.1 µg/mL (≈ 35.3 µM) in series [9]. Moreover, the EC95 was 79.3 µg/mL (≈ 185 µM) in series [2], 75.2 µg/mL (≈ 176 µM) in series [5], 82.4 µg/mL (≈ 193 µM) in [6] and 74.8 µg/mL (≈ 175 µM) in [9]. Also, the selectivity ratio in series [3] was 3.8. The CC50 at 24 h in series [4] worked out at 80.5 µg/mL (≈ 188 µM). Also, the selectivity ratio at 24 h in series [7] was 3.3. Moreover, the selectivity ratio at 48 h was 3.4 in series [8] and 3.1 in [10].
Turning to `Cc1ccc([C@@H]2CC(=O)C[C@@H](c3ccc(C)cc3)C23C(=O)Nc2ccccc23)cc1`, the CC50 at 48 h in series [1] was 38.6 µg/mL (≈ 97.6 µM). In addition, in [11], the Activity is listed as greater than 74%. Further, the EC50 was found to be 5.9 µg/mL (≈ 14.9 µM) in series [2], 2 µg/mL (≈ 5.06 µM) in series [5], 6.1 µg/mL (≈ 15.4 µM) in series [6] and 1.9 µg/mL (≈ 4.8 µM) in series [9]. Besides, the EC95 in series [2] is 69.4 µg/mL (≈ 175 µM); in series [5], 71.4 µg/mL (≈ 181 µM); in series [6], 72.1 µg/mL (≈ 182 µM); in series [9], 69.9 µg/mL (≈ 177 µM). Moreover, in series [3], the selectivity ratio was 10.6. Moreover, the CC50 at 24 h in series [4] was determined as 62.8 µg/mL (≈ 159 µM). Also, the selectivity ratio at 24 h in series [7] came out at 10.2. Also, the selectivity ratio at 48 h worked out at 20.3 in series [8] and 18.7 in series [10].

The EC50 is the concentration that produces a half-maximal response. Broadly, the EC95 is the concentration at which the effect reaches the 95% level.
